Experimental findings from ChEMBL document CHEMBL1123487, “Zwitterionic 3'-O-acyl derivatives of thymidine 5'-phosphate as potential sources of intracellular thymidine 5'-phosphate in cells in culture” (J Med Chem, 1986) are described below.

The test system of data set [1] is LM. Nature of the data set: Effect on DNA synthesis in mouse LM(TK-) cells blocked in DNA synthesis with Aminopterin at 10e-4 M. The format is functional. In a few lines:
(§1)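 LM(TK-) mouse fibroblasts, 5×10^5 or 1×10^6 per 6-cm dish, grown overnight in DMEM/10% FBS at 37 °C, 5% CO2. Blocked 3 h in medium with heat-inactivated serum, aminopterin 1 μg/mL, glycine and hypoxanthine 15 μg/mL each, no 5'-NH2-dT. Compounds diluted from 10 mM stocks in 50% ethanol-water; controls got vehicle. Recovery 2 h, then [3H]-dC 1 μCi/mL for 1–3 h. Cold 5% TCA-insoluble counts in duplicate; enhancement = rate with compound / rate in parallel controls.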

The subject of data set [2] is L929. As to the kind of experiment: Stimulation of DNA synthesis in L929 cells in the presence of 5'-NH2-dT. The class given is functional, Mus musculus.
For data set [3], the system named is L929. Nature of the data set: Rate of incorporation of [3H]-dC into DNA in mouse L929 cells at 10e-4 concentration; units=cpm/hx 5*10e5 cells. The class given is functional.
The subject of data set [4] is L929. As to the kind of experiment: Stimulation of DNA synthesis in L929 cells in the absence of 5'-NH2-dT. The format is functional, Mus musculus. The gist of the method: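 L929 cells blocked 3 h with aminopterin medium. 5'-NH2-dT (1.0 mM) was left out of the 2 h recovery medium that held the compound. Labelled with [3H]-dC 1 μCi/mL; TCA-insoluble incorporation (cpm/h per 5×10^5 cells) compared with parallel control cultures.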

The nature of data set [5]: Compound was evaluated for the Hydrolysis rate in aqueous 50 mM Potassium Phosphate. The format is ADME. The settings on record: aqueous potassium phosphate buffer. The gist of the method:
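5 mM ester in aqueous 50 mM potassium phosphate, pH 7.6, held at 37 °C. Release of free nucleotide followed by paper electrophoresis at pH 3.6 (thymidine release by silica TLC, UV inspection). log(residual ester) plotted against time; t1/2 read graphically from the linear pseudo-first-order plot.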

The subject of data set [6] is LM. Nature of the data set: Effect (10e-3 M) on DNA synthesis in mouse LM(TK-) cells blocked in DNA synthesis with Aminopterin. The format is functional. In a few lines: as §1
The subject of data set [7] is LM. Nature of the data set: Effect (10e-4 M) on DNA synthesis in mouse LM(TK-) cells blocked in DNA synthesis with Aminopterin. The class given is functional. In a few lines:
as §1

Data set [8] concerns LM. As to the kind of experiment: Effect (10e-5 M) on DNA synthesis in mouse LM(TK-) cells blocked in DNA synthesis with Aminopterin. The class given is functional. The gist of the method: as §1
For data set [9], the system named is LM. As to the kind of experiment: Effect (10e-6 M) on DNA synthesis in mouse LM(TK-) cells blocked in DNA synthesis with Aminopterin. The format is functional. In a few lines:
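LM(TK-) fibroblasts seeded and cultured overnight. Blocked 3 h in heat-inactivated-serum medium with aminopterin 1 μg/mL, glycine and hypoxanthine 15 μg/mL, no 5'-NH2-dT. Compound diluted from 10 mM stock in 50% ethanol-water and applied 2 h. Then [3H]dC 1 μCi/mL; acid-insoluble radioactivity measured in duplicate. Effect expressed as incorporation rate relative to parallel vehicle controls.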

The test system of data set [10] is L929. Nature of the data set: Rate of incorporation of [3H]dC into DNA in mouse L929 cells at 10e-5 concentration; units=cpm/hx 5*10e5 cells. The class given is functional. The gist of the method: (§2)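 L929 cells seeded at 5×10^5 or 1×10^6 per dish in DMEM/10% FBS, overnight at 37 °C, 5% CO2. Blocked 3 h in medium with heat-inactivated serum, aminopterin 1 μg/mL, glycine and hypoxanthine 15 μg/mL each, and 1.0 mM 5'-NH2-dT. Test agent in the same medium for 2 h, then 1 μCi/mL [3H]dC for 1–3 h. Cold 5% TCA-insoluble counts in duplicate, scaled to cell counts.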

The test system of data set [11] is L929. Nature of the data set: Rate of incorporation of [3H]dC into DNA in mouse L929 cells at 10e-6 concentration; units=cpm/hx 5*10e5 cells. The class given is functional. The gist of the method: as §2
The subject of data set [12] is L929. Nature of the data set: Rate of incorporation of [3H]dC into DNA in mouse L929 cells at 10e-4 concentration; units=cpm/hx 5*10e5 cells. The format is functional.

Values joined by “and” are separate entries in the source; they are usually repeats but may differ in a detail not shown here. Equal entries are not always repeated.

In the case of `CC[N+](CC)(CC)CC[N+](CC)(CC)CCCCC(=O)O[C@H]1C[C@H](n2cc(C)c(=O)[nH]c2=O)O[C@@H]1COP(=O)([O-])[O-]`, the Incorporation rate was 171 c.p.m. hr-1 in data set [1]; 808 c.p.m. hr-1 in data set [2]; 673 c.p.m. hr-1 and 1103 c.p.m. hr-1 in data set [3]; 5462 c.p.m. hr-1 in data set [4].

Take `CC[N+](CC)(CC)CCC[N+](CC)(CC)CCCCC(=O)O[C@H]1C[C@H](n2cc(C)c(=O)[nH]c2=O)O[C@@H]1COP(=O)([O-])[O-]`: the half-life in data set [5] was 72 h.

On to `Cc1cn([C@H]2C[C@H](O)[C@@H](CO)O2)c(=O)[nH]c1=O` [DOXRIBTIMINE], for which the Incorporation rate in data set [6] was 213 c.p.m. hr-1; in [7], 228 c.p.m. hr-1 and 251 c.p.m. hr-1; in data set [8], 204 c.p.m. hr-1; in data set [9], 185 c.p.m. hr-1; in data set [3], 28200 c.p.m. hr-1; in data set [10], 2937 c.p.m. hr-1. The Incorporation rate in data set [11] is 465 c.p.m. hr-1.

In turn, `CC[N+](CC)(CC)CCCC[N+](CC)(CC)CCCCC(=O)O[C@H]1C[C@H](n2cc(C)c(=O)[nH]c2=O)O[C@@H]1COP(=O)([O-])[O-]` showed a half-life in data set [5] of 85 h. The Incorporation rate in data set [7] was 204 c.p.m. hr-1 and 147 c.p.m. hr-1; in [2] it was 1135 c.p.m. hr-1; in data set [3], 1356 c.p.m. hr-1 and 1299 c.p.m. hr-1; in data set [4] it was 7462 c.p.m. hr-1.

Turning to `CC[N+](CC)(CC)CCCC[N+](CC)(CC)CCCCC(=O)O[C@H]1C[C@H](n2cc(C)c(=O)[nH]c2=O)O[C@@H]1CO.[Cl-].[Cl-]`, the half-life in data set [5] was 87 h.

In data set [5], `CC(=O)O[C@H]1C[C@H](n2cc(C)c(=O)[nH]c2=O)O[C@@H]1CO` showed a half-life of 135 h.

Consider `Cc1cn([C@H]2C[C@H](O)[C@@H](COP(=O)(O)O)O2)c(=O)[nH]c1=O` [THYMIDINE MONOPHOSPHATE], for which the Incorporation rate in data set [6] was 596 c.p.m. hr-1 and 668 c.p.m. hr-1 and 837 c.p.m. hr-1; in data set [7], 381 c.p.m. hr-1 and 295 c.p.m. hr-1; in data set [8], 323 c.p.m. hr-1 and 256 c.p.m. hr-1.

As for `CCN(CC)CC[N+](CC)(CC)CCCC(=O)O[C@H]1C[C@H](n2cc(C)c(=O)[nH]c2=O)O[C@@H]1CO.Cl.[Cl-]`, the half-life in data set [5] was 28 h.

In turn, `CCN(CC)CC[N+](CC)(CC)CCCC(=O)O[C@H]1C[C@H](n2cc(C)c(=O)[nH]c2=O)O[C@@H]1COP(=O)([O-])O` gave a half-life in [5] of 28 h.

Turning to `CCN(CC)CCC[N+](CC)(CC)CCCCC(=O)O[C@H]1C[C@H](n2cc(C)c(=O)[nH]c2=O)O[C@@H]1COP(=O)([O-])O`, the half-life in data set [5] was 74 h. Moreover, the Incorporation rate in data set [3] was 605 c.p.m. hr-1 and 504 c.p.m. hr-1.

On to `CCN(CC)CCCC[N+](CC)(CC)CCCCC(=O)O[C@H]1C[C@H](n2cc(C)c(=O)[nH]c2=O)O[C@@H]1COP(=O)([O-])O`, for which, in [12], the Incorporation rate is 782 c.p.m. hr-1 and 821 c.p.m. hr-1.
